TRPML3 ag – human TRPML3 channel agonists, primary screen, cell-based, HEK293 TRPML3-YFP, Fluo-8 calcium fluorescence, 3 µM. Mucolipin-3 (Homo sapiens), Q8TDD5. 100% = the carbachol control signal. activation, % at 3 µM. hit rate 0.29% among 220,000. AID 1448, 2008;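 active = activation above its plate's cutoff, the mean activation of the plate's test wells plus 3 SD, cut at about 12% in these data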;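 note: 0% = DMSO only wells and 100% = carbachol wells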
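system = HEK293 cells stably carrying human TRPML3-YFP | doses = one concentration, 3 µM nominal, 0.3% DMSO | timing = dye loading 1 h 37 °C then 30 min ambient, 125 s read | detection = Fluo-8 calcium dye fluorescence, ex 470-495, em 515-575 nm | benchmarks = high control carbachol 87 µM, low control DMSO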
V1R ag counter – agonists of human V1a receptor, primary screen, counter-screen for OXTR agonist project, fluorescence, CHO-V1R cells; Vasopressin V1a receptor (Homo sapiens), P37288; Fluo-8 calcium fluorescence, agonist mode; 0% DMSO, 100% 3 nM vasopressin; activation, % at 3 µM; hit rate 0.25% among 320,000;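 active = activation above the mean activation of all tested compounds plus 3 SD, per screening run, cut at about 20% in these data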;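 note: signal is peak over basal fluorescence ratio across a 100 second FLIPR read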
Target sequence (P37288 whole entry, looked up): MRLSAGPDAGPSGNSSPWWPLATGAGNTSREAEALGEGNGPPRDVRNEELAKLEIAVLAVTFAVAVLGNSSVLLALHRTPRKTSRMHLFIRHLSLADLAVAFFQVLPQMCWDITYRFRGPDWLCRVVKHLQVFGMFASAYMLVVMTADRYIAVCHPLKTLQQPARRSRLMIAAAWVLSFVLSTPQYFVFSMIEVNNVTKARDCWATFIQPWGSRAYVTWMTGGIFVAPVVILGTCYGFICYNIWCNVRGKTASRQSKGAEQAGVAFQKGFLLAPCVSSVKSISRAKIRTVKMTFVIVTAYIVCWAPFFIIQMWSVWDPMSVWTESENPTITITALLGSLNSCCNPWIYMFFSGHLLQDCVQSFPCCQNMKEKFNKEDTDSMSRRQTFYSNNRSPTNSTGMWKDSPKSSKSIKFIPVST
zfTRPN1 agonist – zebrafish TRPN1 channel agonists, primary screen, cell-based, HEK293, calcium fluorescence; hit rate 0.18% among 220,000; activation, % at 3 µM; HEK293 zebrafish TRPN1-YFP, Fluo-8 calcium fluorescence; 100% = response to 87 µM carbachol; transient receptor potential cation channel N1 (TRPN1/NompC), Danio rerio; AID 1424, 2008;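 active = activation above its plate's cutoff, the mean activation of test wells on that plate plus 3 SD, cut at about 19% in these data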;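 note: 0% = DMSO alone and 100% = 87 µM carbachol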
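Material: zebrafish TRPN1-YFP in HEK293 cells; Doses: single test compound dose, 3 µM nominal, 0.3% DMSO; Timing: dye loading 1 h at 37 °C, then 30 min room temperature; Technique: intracellular calcium fluorescence with Fluo-8; Benchmarks: high carbachol 87 µM, low DMSO alone.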
CRFBP-R2 agonist – agonists of CRF-BP/CRF-R2 complex, primary screen, cell-based, HEK293, calcium dye fluorescence, uHTS; CRF-binding protein / CRF receptor 2 complex (human); calcium dye fluorescence (FLIPR); percent of saturating CRF peptide response; activation, % at 13.2 µM; hit rate 0.46% among 350,000;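 active = activation of at least 50%, plus an integration ratio under a set limit after plate pattern correction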;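 note: plate controls were neutral control wells without compound for no effect and CRF at EC100 for full effect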
OXTR potentiate – human OXTR potentiators, primary screen, fluorescence, CHO-OTR cells, Fluo-8 calcium; Fluo-8 calcium fluorescence, potentiator mode; 0% = oxytocin EC15, 100% = EC100; activation, % at 3 µM; hit rate 0.061% among 320,000; AID 2445, 2010;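 active = activation above that plate's cutoff, the mean activation of tested compounds plus 3 SD, cut at about 6.6% in these data, passing the limit was not always enough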;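 note: 100% uses oxytocin at 75 nM as the full agonist control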
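assay system = CHO-OTR cells, human receptor | schedule = compound 6 min at room temperature before oxytocin, 100 s read | detection = Fluo-8 intracellular calcium fluorescence, ex 470-495, em 515-575 nm | evaluation = normalized max/min fluorescence ratio, % activation | control set = EC15 oxytocin alone as 0%, 75 nM oxytocin (EC100) as 100%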
OXTR ag – human OXTR agonists, primary screen, fluorescence, CHO-OTR cells, Fluo-8 calcium. Oxytocin receptor (Homo sapiens), P30559. activation, % at 3 µM. Fluo-8 calcium fluorescence; normalized: DMSO 0%, oxytocin 100%. hit rate 0.32% among 320,000;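 active = activation above the mean of all tested compounds plus 3 SD, cutoff set per screening run, cut at about 20% in these data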;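 note: peak over basal fluorescence ratio from a 100 s FLIPR kinetic read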
Starred values were filed as active, the others as inactive; nt = no result shown. Rows were chosen to be rich in hits. Some 0.83% of all compounds tested hit in one or more screens of this group.

SMILES | TRPML3 ag | V1R ag counter | zfTRPN1 agonist | CRFBP-R2 agonist | OXTR potentiate | OXTR ag
CC(C)(C)c1cc(O)c(C(C)(C)C)cc1O | nt | 48* | nt | nt | -26 | 71*
COc1cc(/C=N/N2C(=O)CSC2=S)ccc1O | 4 | 12 | 3 | -2 | -18 | 15
COc1ccc(CN(C(=O)c2nsc(Cl)c2Cl)C(C(=O)NC2CCCC2)c2ccc(OC)cc2)cc1 (configuration not stated) | -1 | -1 | -2 | 53* | -15 | -1
CN(C)c1ccc(/C=C2\SC(N3CCCCC3)=NC2=O)cc1 | nt | 13 | nt | 51* | -12 | 9
CC(C)(C)c1ccc(C(=O)NC(=S)NNC(=O)COc2ccccc2)cc1 | nt | 1 | nt | 96* | -6 | 12
Cc1cc(NS(=O)(=O)c2ccc(NC(=O)c3c(F)c(F)c(F)c(F)c3F)cc2)nc(C)n1 | nt | 1 | nt | 1 | -9 | 0
Cc1ccnc(NC(=O)c2cccc(S(=O)(=O)N3CCCc4ccccc43)c2)c1 | nt | -1 | nt | 2 | -4 | -2
N#C/C(=C(/O)COC(=O)c1ccccc1O)c1nc2ccccc2s1 | 1 | 3 | 2 | 79* | -4 | 4
Cn1cc(/C=C2\SC(=S)N(NC(=O)c3ccccc3)C2=O)c2ccccc21 | 2 | 4 | 3 | 72* | -8 | 3
CC(C)Cn1c(N)c(C(=O)CSc2nnc(C3CC3)n2C2CC2)c(=O)n(C)c1=O | nt | nt | nt | 0 | nt | nt
O=C(OCn1ncc(Cl)c(Cl)c1=O)c1ccccc1Cl | 0 | -2 | -1 | 0 | 17* | -2
COC(=O)C1=NN(C(=O)c2ccccc2)C(O)(c2ccc([N+](=O)[O-])cc2)C1 (configuration not stated) | nt | nt | nt | 47 | nt | nt
O=[N+]([O-])c1ccc(C2CCCC/C2=N/OCc2ccccc2F)c([N+](=O)[O-])c1 (configuration not stated) | 0 | 1 | 0 | 1 | -12 | 5
Cc1[nH]c2ccccc2c1/C=C/c1cc[n+](C)cc1 | 2 | nt | 1 | 81* | nt | nt
CCCN(CCC)C(=O)C1CCN(c2ccc(S(=O)(=O)N3CCOCC3)cc2[N+](=O)[O-])CC1 | nt | 4 | nt | -1 | 0 | 1
COc1ccc2c(c1)c(CC(=O)Nc1cc(C)ccc1C)c(C)n2C(=O)c1ccc(Cl)cc1 | 1 | -1 | 3 | 89* | 1 | 1
CCOc1ccc(NS(=O)(=O)c2ccc(C(=O)N3CCCCC3)cc2)cc1 | nt | 28* | nt | 15 | -16 | 24*
Cc1cccc(C(=O)NC(=S)NNC(=O)c2ccc(Cl)cc2)c1 | 44* | 112* | 102* | 213* | -12 | 98*
O=C(Nc1cccc2ncccc12)c1ccc2c(c1)OCCO2 | 0 | 1 | 1 | 57* | -13 | 0
CCOc1ccc(N2CC(C(=O)NCCc3c[nH]c4ccc(C)cc34)CC2=O)cc1 (configuration not stated) | nt | 5 | nt | -1 | -9 | 4
CCOc1ccc(-c2c(C(=O)N/N=C/c3ccc(OC(C)C)cc3)nnn2-c2nonc2N)cc1 | 1 | 23* | 2 | 4 | 8 | 21*
CSCCC(NC(=O)COc1ccccc1)C(=O)NCCOc1ccc(C)cc1 (configuration not stated) | nt | nt | nt | -2 | nt | nt
Cc1ccc(N2CC(C(=O)N3CCC(C(=O)NCCCOC(C)C)CC3)CC2=O)cc1 (configuration not stated) | nt | 1 | nt | 0 | 4 | 1
N#Cc1ccsc1NC(=O)c1cccc([N+](=O)[O-])c1 | 2 | 6 | 4 | 66* | -3 | 11
Cc1ccc(S(=O)(=O)NCc2ccccc2)cc1C(=O)NCc1ccncc1 | nt | nt | nt | -1 | nt | nt
